From ChEMBL document CHEMBL3244004, “Potential antitumor agents. 27. Quantitative structure--antileukemic (L1210) activity relationships for the omega-[4-(9-acridinylamino)phenyl]alkanoic acids” (J Med Chem, 1978)
Calls of active or inactive are those of the source. The calls are words filed in the database; no cut-off is given here.

How the values were obtained:
[1] = Logarithmic function of the retardation factor value of compound by reverse phase chromatography analysis; type: physicochemical
How it was run: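 Lipophilic-hydrophilic balance read by reversed-phase TLC, using a system described in an earlier report. R_m is calculated as log(1/R_f − 1). Each quoted figure is the mean of at least three determinations.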

L1210 = assay: Antitumor activity against mouse L1210 cells allografted in C3H/DBA2F1 hybrid mouse assessed as maximum increase of host life span administered as ip for 5 days relative to control; type: functional
How it was run: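 Mice (C3H/DBA2 F1 hybrid, 18.5–22.5 g; six per dose level) were inoculated ip with 10^5 L1210 cells. Ip treatment ran once daily on days 1–5, starting 24 h after inoculation, in 0.2 mL per dose. Doses were spaced 0.09 log units apart. ILS = T/C% − 100, significant if above 25%. Significant ILS values were regressed on log dose, and ILSmax was read at the LD10.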

Mus musculus = assay: Toxicity in ip dosed C3H/DBA2F1 hybrid mouse allografted with mouse L1210 cells administered for 5 days measured up to 8 days; type: organism-based; settings: in vivo
How it was run: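 C3H/DBA2 F1 hybrid mice (18.5–22.5 g) bearing ip 10^5 L1210 cells were dosed ip once daily for 5 days, starting 24 h after inoculation, at 0.2 mL per dose. Doses were spaced 0.05 log units apart. Deaths before day 8 were taken as drug toxicity, and the dose lethal to 10% of animals (LD10) was derived.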

Row | Structure (SMILES) | Rm [1] | ILSmax (L1210) | LD10 (Mus musculus) [mg/kg] | log(ILSmax) (L1210)
1 | CCCCS(=O)(=O)Nc1ccc(Nc2c3ccccc3nc3ccccc23)cc1 | 0.56 | 66% | 350 | 
2 | CCc1cccc2c(Nc3ccc(CC(=O)O)cc3)c3ccccc3nc12 | 0.52 | 200% | 200 | 2.3
3 | Cl.O=C(O)CCCCCCCCc1ccc(Nc2c3ccccc3nc3ccccc23)cc1 | 0.85 | 72% | 100 | 1.86
4 | NC(=O)CCc1ccc(Nc2c3ccccc3nc3ccccc23)cc1 | -0.17 | 84% | 75 | 1.92
5 | CS(=O)(=O)O.NC(=O)CCCCCCCCc1ccc(Nc2c3ccccc3nc3ccccc23)cc1 | 0.77 | 25% | 60 | 1.4
6 | Cl.NS(=O)(=O)Cc1ccc(Nc2c3ccccc3nc3ccccc23)cc1 | -0.36 | 53% | 62 | 1.72
7 | CC(=O)Nc1ccc2c(Nc3ccc(CCCCCC(=O)O)cc3)c3ccccc3nc2c1.Cl | 0.54 | inactive | > 500 | 
8 | Cc1cccc2c(Nc3ccc(CC(=O)O)cc3)c3ccccc3nc12 | 0.3 | 80% | 95 | 1.9
9 | CCS(=O)(=O)Nc1ccc(Nc2c3ccccc3nc3ccccc23)cc1 | 0.25 | 98% | 330 | 
10 | CNc1ccc2c(Nc3ccc(OCCCC(=O)O)cc3)c3ccccc3nc2c1.Cl | 0.61 | 30% | > 500 | >1.48
11 | CC(=O)Nc1ccc2c(Nc3ccc(C(=O)O)cc3)c3ccccc3nc2c1.Cl | 0.15 | inactive | > 500 | 
12 | CCCS(=O)(=O)Nc1ccc(Nc2c3ccccc3nc3ccccc23)cc1 | 0.43 | 82% | 350 | 
13 | CCCCCS(=O)(=O)Nc1ccc(Nc2c3ccccc3nc3cc(NC(C)=O)ccc23)cc1 | 0.59 | 61% | 40 | 1.78
14 | CCCS(=O)(=O)Nc1ccc(Nc2c3ccccc3nc3cc(NC(C)=O)ccc23)cc1 | 0.3 | 115% | 33 | 2.06
15 | Cl.O=C(O)CCc1ccc(Nc2c3ccccc3nc3ccccc23)cc1 | 0.44 | 163% | 125 | 2.21
16 | Cl.O=C(O)CCCc1ccc(Nc2c3ccccc3nc3ccccc23)cc1 | 0.59 | 213% | 190 | 2.33
17 | Cl.O=C(O)CCCCCCCc1ccc(Nc2c3ccccc3nc3ccccc23)cc1 | 0.82 | 75% | 95 | 1.88
18 | CCS(=O)(=O)Nc1ccc(Nc2c3ccccc3nc3cc(NC(C)=O)ccc23)cc1 | 0.1 | 115% | 28 | 2.06
19 | NS(=O)(=O)CCc1ccc(Nc2c3ccccc3nc3ccccc23)cc1 | -0.2 | 68% | 80 | 1.83
20 | O=C(O)c1ccc(Nc2c3ccccc3nc3ccccc23)cc1 | 0.27 | 130% | 72 | 2.11
21 | CNc1ccc2c(Nc3ccc(CCCC(=O)O)cc3)c3ccccc3nc2c1.Cl | 0.67 | 35% | 400 | 1.54
22 | CS(=O)(=O)Nc1ccc(Nc2c3ccccc3nc3ccccc23)cc1 | 0 | 131% | 66 | 
23 | CC(=O)Nc1ccc2c(=Nc3ccc(CCC(=O)O)cc3)c3ccccc3[nH]c2c1.Cl | 0.27 |  | 145 | <1.3
24 | CCc1cccc2c(Nc3ccc(CCC(=O)O)cc3)c3ccccc3nc12.Cl | 0.66 | 130% | 200 | 2.11

Row | Structure (SMILES) | Rm [1] | ILSmax (L1210) | LD10 (Mus musculus) [mg/kg] | log(ILSmax) (L1210)
25 | CCCCCCS(=O)(=O)Nc1ccc(Nc2c3ccccc3nc3cc(NC(C)=O)ccc23)cc1 | 0.7 | 43% | 21 | 1.63
26 | CCC(=O)Nc1ccc2c(Nc3ccc(NS(C)(=O)=O)cc3)c3ccccc3nc2c1 | 0.15 | 119% | 55 | 2.08
27 | NC(=O)c1ccc(Nc2c3ccccc3nc3ccccc23)cc1 | -0.25 |  | 182 | <1.3
28 | O=C(O)CCCCCCc1ccc(Nc2c3ccccc3nc3ccccc23)cc1 | 0.79 | 74% | 90 | 1.87
29 | CNc1ccc2c(Nc3ccc(NS(C)(=O)=O)cc3)c3ccccc3nc2c1.Cl | -0.01 | 103% | 7 | 2.01
30 | CCCCCCS(=O)(=O)Nc1ccc(Nc2c3ccccc3nc3ccccc23)cc1.Cl | 0.75 | 35% | 120 | 
31 | NC(=O)CCCCCCc1ccc(Nc2c3ccccc3nc3ccccc23)cc1 | 0.58 | 71% | 110 | 1.85
32 | NC(=O)CCCc1ccc(Nc2c3ccccc3nc3ccccc23)cc1 | 0.09 | 122% | 85 | 2.09
33 | CNc1ccc2c(Nc3ccc(NS(C)(=O)=O)cc3OC)c3ccccc3nc2c1.Cl | 0.17 | 94% | 1.3 | 1.97
34 | Cc1cccc2c(Nc3ccc(CCC(=O)O)cc3)c3ccccc3nc12 | 0.46 | 124% | 32 | 2.09
35 | CS(=O)(=O)O.NC(=O)Cc1ccc(Nc2c3ccccc3nc3ccccc23)cc1 | -0.33 | 64% | 55 | 1.81
36 | O=C(O)CCCCc1ccc(Nc2c3ccccc3nc3ccccc23)cc1 | 0.64 | 187% | 125 | 2.27
37 | CS(=O)(=O)O.NC(=O)CCCCCCCc1ccc(Nc2c3ccccc3nc3ccccc23)cc1 | 0.68 | 53% | 120 | 1.72
38 | Cl.O=C(O)CCCCCCCCCc1ccc(Nc2c3ccccc3nc3ccccc23)cc1 | 0.86 | 75% | 75 | 1.88
39 | CS(=O)(=O)O.NC(=O)CCCCCc1ccc(Nc2c3ccccc3nc3ccccc23)cc1 | 0.41 | 97% | 125 | 1.99
40 | CS(=O)(=O)O.NC(=O)CCCCc1ccc(Nc2c3ccccc3nc3ccccc23)cc1 | 0.25 | 82% | 110 | 1.91
41 | CCCCCS(=O)(=O)Nc1ccc(Nc2c3ccccc3nc3ccccc23)cc1.Cl | 0.66 | 55% | 70 | 
42 | NS(=O)(=O)c1ccc(Nc2c3ccccc3nc3ccccc23)cc1 | -0.57 | inactive | > 500 | 
43 | CC(=O)Nc1ccc2c(Nc3ccc(NS(C)(=O)=O)cc3)c3ccccc3nc2c1 | -0.12 | 145% | 19 | 
44 | Cl.O=C(O)CCCCCc1ccc(Nc2c3ccccc3nc3ccccc23)cc1 | 0.75 | 200% | 150 | 2.3
45 | Cl.O=S(=O)(Cc1ccc(Nc2c3ccccc3nc3ccccc23)cc1)Nc1ccccn1 | -0.04 | 99% | 370 | 2
46 | O=C(O)Cc1ccc(Nc2c3ccccc3nc3ccccc23)cc1 | 0.23 | 22% | 450 | 1.34
47 | CN(C)C(=O)CCCc1ccc(Nc2c3ccccc3nc3ccccc23)cc1.Cl | 0.68 |  | 52 | <1.3
48 | CCCCS(=O)(=O)Nc1ccc(Nc2c3ccccc3nc3cc(NC(C)=O)ccc23)cc1 | 0.46 | 84% | 39 | 1.92
